What is called Papp A→B is the apparent permeability from the apical to the basolateral side of a cell layer. A word on the Papp B→A: it is the apparent permeability from the basolateral to the apical side of a cell layer.

The nature of data set [1]: Metabolic stability using pooled human liver microsomes. It is filed as in vitro ADME. The note with it: 10 and 50 μM, active microsomes, up to 60 min, 37°C.
Data set [2] deals with T1, CYP1A2 (Homo sapiens, UniProt P05177).
T1 sequence (P05177 1-516): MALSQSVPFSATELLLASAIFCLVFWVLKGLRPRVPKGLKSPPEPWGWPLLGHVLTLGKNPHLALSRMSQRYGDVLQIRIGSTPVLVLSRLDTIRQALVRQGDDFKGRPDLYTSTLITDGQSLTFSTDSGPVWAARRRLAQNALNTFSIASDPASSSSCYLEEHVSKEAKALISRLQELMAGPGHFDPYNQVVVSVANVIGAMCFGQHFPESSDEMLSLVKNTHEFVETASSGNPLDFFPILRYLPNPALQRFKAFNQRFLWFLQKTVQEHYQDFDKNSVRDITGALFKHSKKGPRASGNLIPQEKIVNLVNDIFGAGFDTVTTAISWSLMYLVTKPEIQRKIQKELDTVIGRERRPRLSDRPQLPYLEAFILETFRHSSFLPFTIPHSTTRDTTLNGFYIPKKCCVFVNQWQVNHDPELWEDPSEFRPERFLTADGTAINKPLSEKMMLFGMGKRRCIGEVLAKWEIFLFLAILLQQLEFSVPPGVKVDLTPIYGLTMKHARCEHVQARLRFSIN
Description: CYP inhibition in human liver microsomes. It is filed as in vitro ADME. The note with it: 1 or 10 μM test article, 20 min, 37°C. The gist of the method: (§1)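 Pooled human liver microsomes (0.5 mg/mL), 2.5 mM NADPH, 3.3 mM MgCl₂, 0.1 M phosphate pH 7.4, 0.3% DMSO, probe cocktail near Km: phenacetin 25 μM (1A2), bupropion 25 μM (2B6), diclofenac 10 μM (2C9), mephenytoin 20 μM (2C19), bufuralol 10 μM (2D6), testosterone 50 μM and midazolam 4 μM (3A4). Cold acetonitrile quench; LC-MS/MS metabolite peak-area ratio over mean control ×100; n = 3.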

For data set [3], the target named is T2, CYP2B6 (Homo sapiens, UniProt P20813).
T2 sequence (P20813 1-491): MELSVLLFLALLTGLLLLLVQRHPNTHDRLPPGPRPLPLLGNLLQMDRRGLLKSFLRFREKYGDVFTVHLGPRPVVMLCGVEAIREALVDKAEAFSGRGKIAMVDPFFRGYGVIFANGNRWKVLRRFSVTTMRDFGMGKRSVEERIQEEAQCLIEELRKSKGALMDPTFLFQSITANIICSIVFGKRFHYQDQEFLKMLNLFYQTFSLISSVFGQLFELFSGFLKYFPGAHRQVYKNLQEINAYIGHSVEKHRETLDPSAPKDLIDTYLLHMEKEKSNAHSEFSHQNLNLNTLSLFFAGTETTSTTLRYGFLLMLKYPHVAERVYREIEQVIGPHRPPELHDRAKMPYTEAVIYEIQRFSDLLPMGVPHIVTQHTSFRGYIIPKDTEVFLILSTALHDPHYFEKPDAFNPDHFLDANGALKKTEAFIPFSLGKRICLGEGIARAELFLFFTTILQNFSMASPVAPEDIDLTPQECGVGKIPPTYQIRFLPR
Description: CYP inhibition in human liver microsomes. Type of data set: in vitro ADME. The note with it: 1 or 10 μM test article, 20 min, 37°C. In short, it runs like this:
as §1

For data set [4], the target named is CYP2C9 (Homo sapiens, UniProt P11712). Kind of data set: CYP inhibition in human liver microsomes. Type of data set: in vitro ADME. The note with it: 1 or 10 μM test article, 20 min, 37°C. In short, it runs like this: as §1
Chain of CYP2C9 (P11712 whole entry): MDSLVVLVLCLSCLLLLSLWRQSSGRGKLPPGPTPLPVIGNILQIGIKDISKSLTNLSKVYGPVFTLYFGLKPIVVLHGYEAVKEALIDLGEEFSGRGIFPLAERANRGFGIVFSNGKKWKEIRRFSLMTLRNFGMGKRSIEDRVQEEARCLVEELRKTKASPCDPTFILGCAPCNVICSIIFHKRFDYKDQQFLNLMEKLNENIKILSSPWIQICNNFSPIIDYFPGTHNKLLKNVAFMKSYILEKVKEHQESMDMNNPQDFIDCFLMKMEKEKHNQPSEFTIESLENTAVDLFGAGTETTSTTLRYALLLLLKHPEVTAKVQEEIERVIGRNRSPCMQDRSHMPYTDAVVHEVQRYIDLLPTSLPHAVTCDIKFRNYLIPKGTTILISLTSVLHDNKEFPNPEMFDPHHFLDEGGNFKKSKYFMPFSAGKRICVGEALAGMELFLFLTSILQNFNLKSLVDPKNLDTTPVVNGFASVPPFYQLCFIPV
Data set [5] deals with CYP2C19 (Homo sapiens, UniProt P33261). Kind of data set: CYP inhibition in human liver microsomes. It is filed as in vitro ADME. The note with it: 1 or 10 μM test article, 20 min, 37°C. In short, it runs like this:
as §1

Data set [6] deals with CYP2D6 (Homo sapiens, UniProt P10635). Description: CYP inhibition in human liver microsomes. It is filed as in vitro ADME. The note with it: 1 or 10 μM test article, 20 min, 37°C. The gist of the method: as §1
Chain of CYP2D6 (P10635 whole entry): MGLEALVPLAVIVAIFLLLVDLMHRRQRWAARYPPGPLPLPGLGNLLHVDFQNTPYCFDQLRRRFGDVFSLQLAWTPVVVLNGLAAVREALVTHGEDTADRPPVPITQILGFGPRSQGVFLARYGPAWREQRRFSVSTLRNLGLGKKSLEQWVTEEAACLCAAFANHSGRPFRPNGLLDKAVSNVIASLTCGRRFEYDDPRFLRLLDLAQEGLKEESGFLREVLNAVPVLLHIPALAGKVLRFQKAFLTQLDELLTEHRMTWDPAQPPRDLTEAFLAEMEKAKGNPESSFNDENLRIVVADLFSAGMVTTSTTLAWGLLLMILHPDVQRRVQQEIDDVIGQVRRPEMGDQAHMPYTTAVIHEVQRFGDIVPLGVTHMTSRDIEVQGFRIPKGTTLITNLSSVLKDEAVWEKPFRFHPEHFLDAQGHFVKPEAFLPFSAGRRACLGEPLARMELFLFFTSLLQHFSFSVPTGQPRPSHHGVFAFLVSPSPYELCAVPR
For data set [7], the target named is CYP3A4 (Homo sapiens, UniProt P08684). Description: CYP inhibition in human liver microsomes. The note with it: 1 or 10 μM test article, 20 min, 37°C. It is filed as in vitro ADME. The gist of the method: as §1
Chain of CYP3A4 (P08684 whole entry): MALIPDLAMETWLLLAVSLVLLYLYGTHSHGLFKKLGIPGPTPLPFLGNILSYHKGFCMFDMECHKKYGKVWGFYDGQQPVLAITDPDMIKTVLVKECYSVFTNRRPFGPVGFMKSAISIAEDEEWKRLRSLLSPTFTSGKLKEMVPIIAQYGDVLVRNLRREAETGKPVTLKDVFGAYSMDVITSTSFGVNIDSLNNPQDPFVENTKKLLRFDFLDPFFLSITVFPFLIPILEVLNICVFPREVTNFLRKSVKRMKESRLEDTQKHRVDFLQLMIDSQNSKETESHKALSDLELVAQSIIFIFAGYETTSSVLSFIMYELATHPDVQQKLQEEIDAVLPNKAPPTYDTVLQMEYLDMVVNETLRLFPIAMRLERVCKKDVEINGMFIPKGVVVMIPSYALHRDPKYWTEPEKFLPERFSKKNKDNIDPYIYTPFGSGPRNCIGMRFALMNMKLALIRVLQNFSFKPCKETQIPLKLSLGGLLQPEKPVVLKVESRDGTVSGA
(Liver microsomes are a subcellular fraction often used to study metabolism.)

Data set [8] relates to rat plasma proteins. Kind of data set: Plasma protein binding by gel filtration. Type of data set: in vitro ADME, Sprague Dawley rat. The note with it: 2 h, 37°C. The gist of the method: (§2)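 Test compound (2.65, 13.3 and 40.0 μM final) was incubated in plasma for 2 h at 37°C. Bound compound was separated on Sephadex G-25 by spin filtration (5 min, 200 × g). Eluates were run in duplicate: EDTA addition, chloroform:methanol extraction, acetonitrile precipitation, then LC-MS/MS (MRM 751 → 195, positive ESI) against 15 plasma standards from 0 to 66.7 μM. Eluate concentration was corrected for protein dilution, measured by microbiuret against BSA standards. % bound = corrected/total (mean ± SD, n = 3).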
(In general: SEC sorts molecules by how far they enter the pores of the column.)

Data set [9] has as its system dog plasma proteins. Kind of data set: Plasma protein binding by gel filtration. It is filed as in vitro ADME, beagle dog. The note with it: 2.7, 13.3 and 40.0 μM, 2 h, 37°C. In short, it runs like this:
as §2

For data set [10], the system named is human plasma proteins. Kind of data set: Plasma protein binding by gel filtration. It is filed as in vitro ADME. The note with it: 2 h, 37°C. The gist of the method:
as §2

Data set [11] can be described thus: Stability in plasma. It is filed as in vitro ADME. The note with it: mouse plasma diluted 1:1 with PBS, 15 μM, up to 1 h, 37°C.
Data set [12] in a line: Stability in plasma. The note with it: rat plasma diluted 1:1 with PBS, 15 μM, up to 1 h, 37°C. Type of data set: in vitro ADME.
The nature of data set [13]: Stability in plasma. It is filed as in vitro ADME. The note with it: dog plasma diluted 1:1 with PBS, 15 μM, up to 1 h, 37°C.
Data set [14] is described as follows: Stability in plasma. The note with it: human plasma diluted 1:1 with PBS, 15 μM, up to 1 h, 37°C. It is filed as in vitro ADME.
The nature of data set [15]: Stability in acidic aqueous buffered solutions. It is filed as physicochemical. The note with it: for stability in acidic buffer: 48 h, 25°C/60%RH. The gist of the method: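 Test compound at 10 mg/mL was held in USP buffers: hydrochloric acid (pH 1.40), acetate (pH 4.50) and phosphate (pH 6.80). Incubation was at 25°C/60% RH in sealed, light-protected glass vials. Aliquots taken at 1, 3, 6, 24 and 48 h were diluted 10-fold and analysed by LC-MS, as for the microsomal stability samples.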

A short description of data set [16]: Stability in simulated gastric fluid. The note with it: SGF pH 1.2 with pepsin, 37°C, 60 min. Type of data set: in vitro ADME. In short, it runs like this:
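Simulated gastric fluid (pH 1.2) contained 3.2 g/L porcine pepsin, 2 g/L NaCl and 8 mL/L 6 N HCl, stored at 2–8°C and pre-warmed to 37°C. […] Reactions were stopped with 0.1 M sodium carbonate and chilled acetonitrile containing ¹³C internal standard, filtered, and analysed by LC-MS; content is expressed relative to initial.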

Data set [17] in a line: Permeability through Transwell plate not containing Caco-2 cells. The note with it: 24-well Transwell plate not containing Caco-2 cells. It is filed as in vitro ADME. The gist of the method:
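This run repeated the Caco-2 bi-directional protocol in a Transwell plate without cells. Test compound (10 and 50 μM final) in HBSS, pH 7.4, was placed in duplicate wells for each direction. Receiver aliquots were taken at 30, 60, 90 and 120 min into 10 mM EDTA and replaced with fresh medium. Donor wells were sampled at start and end for recovery. Analysis was LC-MS/MS (positive ESI, MRM), and Papp was calculated from dQ/dt, receiver volume, membrane area and initial concentration.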
For orientation: Caco-2 cells form a polarised layer with tight junctions and transporters.

For data set [18] the following is noted: orally administered, 225 mg/kg; cited from earlier work.
Data set [19] relates to Caco-2 cells. Kind of data set: Bi-directional permeability study using Caco-2 cells. The note with it: for % Recovery of Test Article A–B (mean) / % Recovery of Test Article B-A (mean): end of experiment.
For data set [20], the system named is P-gp. The data set is described as above. The note with it: human; for Papp A→B at 120 min, 1 μM: Caco-2, pH 6, Papp A–B (mean); for Papp B→A at 120 min, 1 μM: Caco-2, pH 7.4, Papp B-A (mean).
The conditions of data set [21]: negative control; cited from earlier work.

Chain of CYP2C19 (P33261 whole entry): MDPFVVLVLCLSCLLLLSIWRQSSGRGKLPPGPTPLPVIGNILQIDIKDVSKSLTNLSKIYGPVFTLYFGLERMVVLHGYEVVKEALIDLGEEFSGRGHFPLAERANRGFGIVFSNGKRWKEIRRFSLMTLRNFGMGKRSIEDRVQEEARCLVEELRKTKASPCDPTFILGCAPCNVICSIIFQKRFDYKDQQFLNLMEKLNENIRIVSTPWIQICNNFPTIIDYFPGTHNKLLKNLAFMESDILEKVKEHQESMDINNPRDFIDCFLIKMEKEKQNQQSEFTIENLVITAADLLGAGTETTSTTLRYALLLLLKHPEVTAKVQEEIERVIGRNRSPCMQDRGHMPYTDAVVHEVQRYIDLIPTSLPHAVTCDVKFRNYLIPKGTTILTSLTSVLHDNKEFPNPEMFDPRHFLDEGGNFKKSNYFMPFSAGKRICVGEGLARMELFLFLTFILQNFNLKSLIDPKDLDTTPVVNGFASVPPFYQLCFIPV

For `O=C(NCCCN(CCCCN(CCCNC(=O)c1cccc(=O)n1O)C(=O)c1cccc(=O)n1O)C(=O)c1cccc(=O)n1O)c1cccc(=O)n1O` [3,4,3-LI(1,2-HOPO)], the “% of test article remaining (metabolic stability)” value in [1] was “no loss of parent test article”. For the same compound, the “% CYP activity relative to control” value in [2], in data set [3], in [4], in [5], in data set [6] and in [7] was “none of the CYP isoforms were significantly influenced” in each case. Moreover, the “% protein-bound” value in [8] (2.65 μM) and in data set [10] (2.65 μM) was “below the lower limit of quantitation” in each case. The “extent of plasma protein binding (rank among species)” value was “lowest” in [8] (2.7, 13.3 and 40.0 μM); “greatest” in [9]; “intermediate” in [10] (2.7, 13.3 and 40.0 μM). Also, the “stability in plasma (% of test article remaining)” value in data set [11], in data set [12], in data set [13] and in data set [14] was “No degradation” in each case. The “stability in acidic buffer” value in data set [15] (acetate buffer USP pH 4.50, 10 mg/mL) is “stable”; in data set [15] (hydrochloric acid buffer USP pH 1.40, 10 mg/mL), “stable”; in data set [15] (phosphate buffer USP pH 6.80, 10 mg/mL), “stable”. The “stability in hydrochloric acid buffer without pepsin” value in data set [15] (pH 1.4, 3 h) is “stable”. For the same compound, the “% of the initial content remained in simulated gastric fluid” value in [16] (1 μM) was 76%; in data set [16] (10 μM), 72%. The “permeation of the Transwell membrane in the absence of Caco-2 cells” value in [17] was “detectable levels”. In [18], the plasma concentration result was “less than 2 μg/mL”. In addition, the “% Recovery of Test Article A–B (mean)” value was 120.6% in [19] (10 μM + 100 μM ketoconazole), 112.2% in data set [19] (10 μM), 114.9% in data set [19] (50 μM + 100 μM ketoconazole) and 105.5% in [19] (50 μM). The “% Recovery of Test Article B-A (mean)” value in [19] (10 μM + 100 μM ketoconazole) was found to be 90.3%; in data set [19] (10 μM), 87.2%; in data set [19] (50 μM + 100 μM ketoconazole), 85.7%; in data set [19] (50 μM) it was 97.6%. For the same compound, the “concentration in the receiving wells” value in data set [19] (10 and 50 μM solutions, lower limit of quantitation) is under 0.5 µM. Also, in [19] (bi-directional, 10 and 50 μM), the “permeability across the Caco-2 monolayer” value is “not permeable”.

`C[C@H]1O[C@@H](O[C@H]2[C@@H](O)C[C@H](O[C@H]3[C@@H](O)C[C@H](O[C@H]4CC[C@@]5(C)[C@H](CC[C@@H]6[C@@H]5C[C@@H](O)[C@]5(C)[C@@H](C7=CC(=O)OC7)CC[C@]65O)C4)O[C@@H]3C)O[C@@H]2C)C[C@H](O)[C@@H]1O` [digoxin, reference compound]: in data set [20] (1 μM + 100 μM ketoconazole), the apparent permeability from apical to basolateral (Papp A→B) at 120 min, 1 μM amounted to 3.7 ×10⁻⁶ cm/s and the Papp B→A at 120 min, 1 μM was found to be 1.8 ×10⁻⁶ cm/s. In data set [20] (1 μM, control), this compound returned a Papp A→B at 120 min, 1 μM of 3.1 ×10⁻⁶ cm/s and a Papp B→A at 120 min, 1 μM of 8.6 ×10⁻⁶ cm/s.

As for `CC(C)NCC(O)COc1cccc2ccccc12` (stereo not drawn) [propranolol], the “stability in gastric fluid” value in data set [21] is “stable”.
